# Experimental data collected from several papers.
# Each line is one published result; the experiments were not run side by side.
SMILES,method,matrix,time,pH,temperature,setting,solubility
O=C1COc2ccc(-c3cccc(Cl)c3)cc2N1Cc1noc(C2CCC2)n1,,PBS,8 h,pH 7.4,,,100 µM
OCc1ccc(-c2nn(Cc3ccccn3)c3cccnc23)o1,,aqueous buffer,6 h,pH 7.4,,,> 30 µg/mL
O=c1c2ccc(Oc3ccc(OC(F)(F)F)cc3)cc2[nH]c2ccc(Cl)c(F)c12,absorbance,aqueous buffer,90 min,pH 7.4,,,< 3.12 µM
Cc1ccccc1CN1C(=O)C2=C(CCN(Cc3ccccc3)C2)N2CCN=C12,shake flask,aqueous buffer,,pH 1,,,62200 µg/mL
c1cc(-c2ccc3ncnc(Nc4ncco4)c3c2)cc(N2CC3(COC3)C2)c1,,aqueous buffer,,pH 7.4,25 °C,,3 µM
O=C(O)c1cc(-c2ccc(-n3ccnn3)cc2)cc(-n2cc(-c3ccc(C(F)(F)F)cc3)nn2)c1,,aqueous buffer,,pH 7.4,,,7.6 µg/mL
CNS(=O)(=O)c1ccc(Nc2ncc3cc(Cl)c(=O)n(C4CCCC4)c3n2)c(C)c1,,FaSSIF,2 h,,,,15 µM
c1cc(-c2ccc3ncnc(Nc4ncco4)c3c2)cc(N2CC3CCC(C2)O3)c1,,aqueous buffer,,pH 7.4,25 °C,,0.4 µM
Cc1ccc(N(C)c2ccc(NC(=O)CN(C)c3ccccc3N3CCCC3=O)cc2)cc1,,PBS,,pH 7.4,,,7.2 µM
Cn1cc(-c2ccc3ccn(CC(=O)Nc4ccccc4Cl)c3c2)c(C(F)(F)F)n1,,PBS,,pH 7.4,,,< 2.7 µM
OCc1ccc(-c2nn(Cc3ccccc3)c3cnccc23)o1,,aqueous buffer,6 h,pH 7.4,,,> 45 µg/mL
CN1CCN(c2cccc(-c3ccc4ncnc(Nc5ncco5)c4c3)c2)CC1,,aqueous buffer,,pH 7.4,25 °C,,520 µM
CCOC(=O)C1=C(CN2CCOCC2)NC(c2nccs2)=NC1c1ccc(F)cc1Br (centres unmarked),HPLC,aqueous buffer,,pH 7,,,< 1 µg/mL
COc1cnccc1Cn1nc(-c2ccc(CO)o2)c2ccccc21,,aqueous buffer,6 h,pH 7.4,,,> 33 µg/mL
CCN(CC)CCOc1ccc2c(=O)c3c([nH]c2c1)CCCC3,absorbance,aqueous buffer,90 min,pH 7.4,,,> 500 µM
Cc1ccc(Nc2cnnc3ccc(-c4ccc(N5CCCN(C)CC5)cc4)cc23)cn1,,aqueous buffer,,pH 7.4,25 °C,,82 µM
O=[N+]([O-])c1ccc(Nc2ncnc3ccc(-c4cccc(N5CCOCC5)c4)cc23)cc1C(F)(F)F,,aqueous buffer,,pH 7.4,25 °C,,< 0.4 µM
c1ccc(Oc2ccc(Nc3c4c(nc5ccccc35)CCC4)cc2)cc1,,simulated gastric fluid,30 min,pH 2,,acidic,25 to 50 µg/mL
Cc1ncc(-c2cc3cc(-c4c(C)ccc(O)c4C)cnc3[nH]2)cn1,,aqueous buffer,24 h,pH 7.4,,,< 1.56 µM
O=C(Nc1ccc(OC(F)(F)F)cc1)N[C@H]1CC[C@H](Oc2ccc(C(=O)O)cc2)CC1,,simulated gastric fluid,1 h,pH 1,37 °C,acidic,0.0008 µg/mL
CNS(=O)(=O)c1ccc(Nc2ncc(C(F)(F)F)c(N3CCC(C)(O)CC3)n2)c(C)c1,,FaSSIF,2 h,,,,26 µM
Cc1ccc(N(c2ccc(NC(=O)CN(C)c3ccccc3N3CCCC3=O)cn2)C(C)C)cc1,,PBS,,pH 7.4,,,24 µM
CNS(=O)(=O)c1ccc(Nc2ncc(C(F)(F)F)c([C@H]3CC[C@@](C)(O)CC3)n2)c(C)c1,,PBS,2 h,pH 7.4,,,11 µM
CC(C)N(c1ccc(C#N)cc1)c1ccc(NC(=O)CN(C)c2ccccc2N2CCCC2=O)cn1,,PBS,,pH 7.4,,,40 µM
CC1(CNc2nc(-c3cccs3)nc(Cl)c2-c2c(F)cc(N)cc2F)COC1,mass spectrometry,PBS,,pH 7.4,,,46 µM
OCc1ccc(-c2nn(Cc3ccccc3)c3ncccc23)o1,,aqueous buffer,6 h,pH 7.4,,,> 45 µg/mL
Nc1nc2c(ncn2COCCO)c(=O)[nH]1,shake flask,water,24 h,,,,1770 µg/mL
O=c1c2ccc(OCc3ccc(OC(F)(F)F)cc3)cc2[nH]c2cc(Cl)cc(F)c12,absorbance,aqueous buffer,90 min,pH 7.4,,,< 3.12 µM
C[C@@H]1CN(c2cccc(-c3ccc4ncnc(Nc5ncco5)c4c3)c2)C[C@H](C)O1,,aqueous buffer,,pH 7.4,25 °C,,11 µM
OCc1ccc(-c2nn(Cc3ccccc3)c3ccncc23)o1,,aqueous buffer,6 h,pH 7.4,,,> 45 µg/mL
CCOC(=O)C1=C(CN2CCC[C@@H]2C(=O)Nc2ccc(B(O)O)cc2)NC(c2nccs2)=N[C@H]1c1ccc(F)cc1Br,HPLC,aqueous buffer,,pH 7,,,2.57 µg/mL
OCc1ccc(-c2nn(Cc3cccnc3)c3ccccc23)o1,,aqueous buffer,6 h,pH 7.4,,,> 45 µg/mL
CCCN(CCC)CCNc1ccc2c(=O)c3c([nH]c2c1)CCCC3,absorbance,aqueous buffer,90 min,pH 7.4,,,> 500 µM
Oc1ccc(/C=C/c2cc(O)cc(O)c2)cc1,HPLC,aqueous buffer,24 h,pH 6.8,,,79.5 µg/mL
Cc1ccc(N(C)c2ccc(NC(=O)CN(C)c3cc(F)ccc3N3CCCC3=O)cc2)cc1,,PBS,,pH 7.4,,,6.3 µM
Clc1cccc(Nc2ncnc3ccc(-c4cccc(N5CCOCC5)c4)cc23)c1,,aqueous buffer,,pH 7.4,25 °C,,12 µM
O=C(O)Cc1ccccc1Nc1c(Cl)cccc1Cl,,FeSSIF,,,,,303 µM
c1coc(Nc2ncnc3ccc(-c4cncc(N5CCOCC5)n4)cc23)n1,,aqueous buffer,,pH 7.4,25 °C,,19 µM
OCc1ccc(-c2nn(Cc3ccncc3)c3cccnc23)o1,,aqueous buffer,6 h,pH 7.4,,,> 30 µg/mL
COc1ccc(Oc2ccc3c(=O)c4c(F)cc(Cl)cc4[nH]c3c2)cc1,absorbance,aqueous buffer,90 min,pH 7.4,,,< 3.12 µM
CN1CCN(c2cccc(-c3ccc4ncnc(Nc5ccc([N+](=O)[O-])c(C(F)(F)F)c5)c4c3)c2)CC1,,aqueous buffer,,pH 7.4,25 °C,,2 µM
Cc1ncsc1-c1ccc(CNC(=O)[C@@H]2C[C@@H](O)CN2C(=O)[C@@H](NC(=O)COCCOCCOCCNC(=O)C[C@@H]2N=C(c3ccc(Cl)cc3)c3c(sc(C)c3C)-n3c(C)nnc32)C(C)(C)C)cc1,HPLC,water,,pH 6.9,,,45 µg/mL
Cc1ccc(N(c2ccc(NC(=O)CN(C)c3ccccc3N3CCCC3=O)cc2)C(C)C)cc1,,PBS,,pH 7.4,,,< 2.5 µM
CC(C)(C(=O)O)[C@@H](NC(=O)Cc1cccc(I)c1)c1ccc2oc(=O)[nH]c2c1,,aqueous buffer,,pH 6.8,,,> 700 µM
